Values joined by “and” are separate entries in the source; they are usually repeats but may differ in a detail not shown here. Equal entries are not always repeated.

In one data set the test system is L. major promastigotes. The data set is described as follows: In vitro antileishmanial activity, promastigote drug susceptibility. The settings on record: for SI L. major: selectivity index IC50(MRC-5)/IC50(parasite). Type of data set: cell-based, L. major (MHOM/IL/80/Friedlin). An outline of the steps:
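Promastigotes at 1 × 10^6/mL were cultured in modified RPMI-1640 with 10% hiFBS. They were exposed to increasing compound concentrations for 72 h at 28 °C. Proliferation was measured by MTT, with absorbance read at 540 nm.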

The subject of data set [1] is bloodstream forms of T. brucei brucei. The data set is described as follows: In vitro antitrypanosomal activity, bloodstream forms. Type of data set: cell-based, T. brucei brucei S427 (S16). The conditions noted are these: for IC50: Trypanosoma brucei, 72 h, read-out: IC50 parasite T. brucei; for SI T. brucei: selectivity index IC50(MRC-5)/IC50(parasite). The method in brief:
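Bloodstream forms were kept in HMI-9 with 10% hiFBS at 37 °C, 5% CO2. Parasites at 1 × 10^4/mL were exposed to increasing compound concentrations for 72 h under the same conditions. Proliferation was read by alamarBlue fluorescence (excitation 550, emission 590 nm), and IC50 was derived from this.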

In data set [2] the test system is P. falciparum. The data set is described as follows: In vitro antimalarial activity, [3H]-hypoxanthine incorporation. The format is cell-based, P. falciparum (3D7 strain). An outline of the steps:
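Infected erythrocytes were used at 1.5% final hematocrit and 0.6% parasitemia in RPMI 1640 with 10% AB human serum. Compounds were dissolved in DMSO and diluted in medium, with final DMSO ≤0.25%. After 48 h at 37 °C, 0.6 μCi [3H]-hypoxanthine was added per well for 18 h. Cells were harvested onto glass-fibre filters for scintillation counting. Uninfected-erythrocyte background was subtracted, and IC50 was taken as 50% growth inhibition.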

The nature of data set [3]: Calculated LD50 on mice, extrapolated from zebrafish embryo LC50. The settings on record: mouse.
Data set [4] deals with HT-29, MCF-7, and HeLa cancer cells. The conditions noted are these: cited from earlier work.
In data set [5] the test system is P. falciparum. The conditions noted are these: read-out: concentration inhibiting 50% growth of P. falciparum; cited from earlier work.
Data set [6] has as its system MRC-5 human nontumoral lung cell line. The settings on record: read-out: IC50 MRC-5; MRC-5 control cell line, MTT, 72 h; cited from earlier work.
A short description of data set [7]: Acute toxicity assay on zebrafish embryos. Type of data set: in vivo, zebrafish (Danio rerio), strain AB. The settings on record: AB, zebrafish, in vivo. The method in brief: (§1)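 Embryos of strain AB were collected in E3 medium and sorted at 3 hpf, with 20 healthy embryos per condition. Medium was replaced by compound in 0.1% DMSO/E3, made from a 100 mM DMSO stock, at five log concentrations, either 0.01–100 μM or 0.1 μM–1 mM. Embryos were held at 28.5 °C from 3 to 96 hpf, and coagulated eggs were removed at 24 h. LC50 came from a sigmoidal fit of mortality. Controls were 0.1% DMSO in triplicate (repeat if mortality >20%) and DEAB at 0.1 μM–1 mM.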

For another data set, the system named is zebrafish embryos. The data set can be described thus: Acute toxicity assay on zebrafish embryos. Type of data set: in vivo, zebrafish (Danio rerio), strain AB. The conditions noted are these: zebrafish embryos, 96 hpf; mortality score >20% assumed as the effect. An outline of the steps:
as §1

In the case of `CN(C)CCCN1C(=O)c2ccc3c4c(c(NCc5cn(CCO[C@@H]6O[C@H](CO)[C@@H](O)[C@H](O)[C@H]6O)nn5)cc(c24)C1=O)C(=O)N(CCCN(C)C)C3=O` [Compound 6, β-glcC2-NDI], in the data set on L. major promastigotes, the “SI L. major” value stood at 1.3. Besides, in [1], the IC50 amounted to 17 ± 9 nM and the “SI T. brucei” value was determined as 41.8. Moreover, the “fold more active than compound 1 against P. falciparum” value in the data set on P. falciparum [2] is 5 fold. Besides, in data set [3], the median lethal dose (LD50) – broadly, the dose expected to kill half of the subjects tested – is > 630 µmol/kg and > 609 mg/kg. In addition, the “fold more active than compound 1, antitumor activity” value in data set [4] is given as “approximately 10 fold”.

As to `CC(=O)N[C@@H]1[C@@H](O)[C@H](O)[C@@H](CO)O[C@H]1n1cc(CNc2cc3c4c(ccc5c4c2C(=O)N(CCCN(C)C)C5=O)C(=O)N(CCCN(C)C)C3=O)nn1` [Compound 2, β-glcNAc-NDI], the LD50 in [3] is > 630 µmol/kg and > 607 mg/kg.

For the molecule `Cc1oc2nc1-c1nc(co1)-c1nc(co1)-c1nc(co1)-c1nc(co1)-c1nc(co1)C1=NC(CS1)c1nc-2c(C)o1` (centres unmarked) [telomestatin], the IC50 in the data set with P. falciparum [5] is 35000 nM.

Regarding `C[n+]1ccc(-c2c3nc(c(-c4cc[n+](C)cc4)c4ccc([nH]4)c(-c4cc[n+](C)cc4)c4nc(c(-c5cc[n+](C)cc5)c5ccc2[nH]5)C=C4)C=C3)cc1` [TMPyP4, reference compound], the IC50 in data set [6] was over 25000 nM; in the data set on P. falciparum [5] it was 5000 nM.

As for `CN(C)CCCN1C(=O)c2ccc3c4c(c(NCc5cn([C@@H]6O[C@H](CO)[C@@H](OC7O[C@H](CO)[C@@H](O)[C@H](O)[C@H]7O)[C@H](O)[C@H]6O)nn5)cc(c24)C1=O)C(=O)N(CCCN(C)C)C3=O.O=C(O)C(F)(F)F.O=C(O)C(F)(F)F` (stereo partly drawn) [Compound 4, β-malt-NDI], the IC50 is 921 ± 51 nM in the data set on L. major promastigotes (Leishmania major, 72 h, read-out: IC50 parasite L. major); 99 ± 10 nM in [1]; 2040 ± 50 nM in data set [6]. In the data set with L. major promastigotes, the “SI L. major” value amounted to 2.2. For the same molecule, the “SI T. brucei” value in data set [1] is recorded as 20.6. For the same molecule, the “SI P. falciparum” value with P. falciparum [2] (selectivity index IC50(MRC-5)/IC50(parasite)) was determined as 5.5. For the same molecule, the LC50 (in general, the concentration that kills 50% of the test population) at 96 hpf in data set [7] is 190000 nM. Moreover, the NOEC with zebrafish embryos came to 100 µM. Besides, in [3], the LD50 was 190 µmol/kg and 206 mg/kg.

Consider `CCCNc1cc2c3c(ccc4c3c1C(=O)N(CCCN(C)C)C4=O)C(=O)N(CCCN(C)C)C2=O` [Compound 7, NDI-prop], for which the “SI L. major” value in the data set on L. major promastigotes is given as 10.6. Also, in data set [1], the IC50 was determined as 9 ± 1 nM and the “SI T. brucei” value is 40.0. Further, the LD50 in [3] is 330 µmol/kg and 178 mg/kg.

With `C[C@H]1O[C@@H](n2cc(CNc3cc4c5c(ccc6c5c3C(=O)N(CCCN(C)C)C6=O)C(=O)N(CCCN(C)C)C4=O)nn2)[C@H](O)[C@@H](O)[C@@H]1O` [Compound 3, β-6dglc-NDI], in [3], the LD50 is 170 µmol/kg and 154 mg/kg.

On to `Cc1ccc(C(=O)Nc2ccc(S(=O)(=O)O)c3cc(S(=O)(=O)O)cc(S(=O)(=O)O)c23)cc1NC(=O)c1cccc(NC(=O)Nc2cccc(C(=O)Nc3cc(C(=O)Nc4ccc(S(=O)(=O)O)c5cc(S(=O)(=O)O)cc(S(=O)(=O)O)c45)ccc3C)c2)c1` [suramin, reference compound], for which the IC50 in data set [1] turned out to be 38 ± 3 nM.

On to `CN(C)CCCN1C(=O)c2ccc3c4c(c(NCc5cn(CCO[C@H]6O[C@H](CO)[C@@H](O)[C@H](O)[C@@H]6O)nn5)cc(c24)C1=O)C(=O)N(CCCN(C)C)C3=O` [Compound 5, α-manC2-NDI], for which the LD50 in [3] is > 630 µmol/kg and > 609 mg/kg.

The values above are taken from publication PMC6148440 (Journal of Medicinal Chemistry, 2018).
